Laboratory results from paper PMC2172688 (The Journal of Cell Biology, 2003).

Assays:
Tsg101 UEV domain = target: T1, Tsg101 UEV domain (Homo sapiens, UniProt Q99816); test: BIAcore biosensor binding of Tsg101 UEV to immobilized GST–peptide fusions; details: relative to HIV-1 PTAP peptide
T1 sequence (Q99816 2-145 limits assumed): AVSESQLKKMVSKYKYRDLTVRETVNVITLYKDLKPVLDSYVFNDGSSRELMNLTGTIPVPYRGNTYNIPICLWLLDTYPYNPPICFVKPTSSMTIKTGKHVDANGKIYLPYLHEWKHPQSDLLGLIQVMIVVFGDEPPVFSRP
Method in brief: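 Purified recombinant Tsg101 UEV domain was flowed over immobilized GST fusions of 10-amino-acid peptides spanning the central P(S/T)AP motifs of HIV-1 NL4–3 Gag, Tsg101 and Hrs. A mutant Gag PTAP peptide served as negative control. Binding was recorded at a range of UEV concentrations, and binding isotherms were plotted against concentration.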

[1] = target: GST fusion of a 10-amino acid peptide spanning the PSAP motif of human Hrs (human); test: SPR
[2] = target: GST fusion of a 10-amino acid peptide spanning the PTAP motif of HIV-1 NL4-3 Gag (HIV-1 NL4-3); test: SPR
[3] = target: GST fusion of a 10-amino acid peptide spanning the PTAP motif of human Tsg101 (human); test: SPR
[4] = target: T2, Tsg101–Gal4p binding domain fusion, full-length wild-type Tsg101 (human, UniProt Q99816 1-390); test: two-hybrid
T2 sequence (looked up): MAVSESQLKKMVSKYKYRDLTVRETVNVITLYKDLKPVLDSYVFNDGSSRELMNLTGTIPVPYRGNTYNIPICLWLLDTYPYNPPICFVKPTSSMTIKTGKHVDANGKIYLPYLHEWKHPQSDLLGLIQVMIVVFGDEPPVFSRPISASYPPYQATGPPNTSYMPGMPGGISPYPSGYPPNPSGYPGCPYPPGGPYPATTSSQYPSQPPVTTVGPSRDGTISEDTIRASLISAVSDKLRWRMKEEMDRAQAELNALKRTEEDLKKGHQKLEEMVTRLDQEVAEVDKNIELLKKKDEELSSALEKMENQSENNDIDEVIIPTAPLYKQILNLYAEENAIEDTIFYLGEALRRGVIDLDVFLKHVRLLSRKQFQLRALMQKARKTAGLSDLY

In the case of SPTPSAPVPL [Hrs SPTPSAPVPL], the “binding affinity weaker than Tsg101 UEV binding to the HIV-1 PTAP peptide” value (Tsg101 UEV domain) is reported as “sevenfold”.

“Tsg101 UEV domain (NH2-terminal ubiquitin E2 variant domain of Tsg101) (from UniProt Q99816 2-145) (domain or fragment)” gave a fold weaker binding affinity than for the HIV-1 PTAP peptide [1] of 7 fold, a Kd [2] of 21 µM and a fold weaker binding affinity than for the HIV-1 PTAP peptide [3] of 4 fold.

In the case of VIIPTAPLYK [Tsg101 VIIPTAPLYK], the “binding affinity weaker than Tsg101 UEV binding to the HIV-1 PTAP peptide” value (Tsg101 UEV domain) is reported as “fourfold”.

B1: Hrs^ΔPSAP, Gal4p activation domain fusion (alanine substitution of the Hrs 348PSAP351 sequence) (natural protein, human, UniProt O14964 1-777, looked up)
chain: MGRGSGTFERLLDKATSQLLLETDWESILQICDLIRQGDTQAKYAVNSIKKKVNDKNPHVALYALEVMESVVKNCGQTVHDEVANKQTMEELKDLLKRQVEVNVRNKILYLIQAWAHAFRNEPKYKVVQDTYQIMKVEGHVFPEFKESDAMFAAERAPDWVDAEECHRCRVQFGVMTRKHHCRACGQIFCGKCSSKYSTIPKFGIEKEVRVCEPCYEQLNRKAEGKATSTTELPPEYLTSPLSQQSQLPPKRDETALQEEEELQLALALSQSEAEEKERLRQKSTYTSYPKAEPMPSASSAPPASSLYSSPVNSSAPLAEDIDPELARYLNRNYWEKKQEEARKSPTAAAAVPLTEPAAQPGEGHAAPTNVVENPLPETDSQPIPPSGGPFSEPQFHNGESEESHEQFLKALQNAVTTFVNRMKSNHMRGRSITNDSAVLSLFQSINGMHPQLLELLNQLDERRLYYEGLQDKLAQIRDARGALSALREEHREKLRRAAEEAERQRQIQLAQKLEIMRQKKQEYLEVQRQLAIQRLQEQEKERQMRLEQQKQTVQMRAQMPAFPLPYAQLQAMPAAGGVLYQPSGPASFPSTFSPAGSVEGSPMHGVYMSQPAPAAGPYPSMPSTAADPSMVSAYMYPAGATGAQAAPQAQAGPTASPAYSSYQPTPTAGYQNVASQAPQSLPAISQPPQSSTMGYMGSQSVSMGYQPYNMQNLMTTLPSQDASLPPQQPYIAGQQPMYQQMAPSGGPPQQQPPVAQQPQAQGPPAQGSEAQLISFD
In the case of B1, the “fold reduction of binding against wild-type Hrs” value [4] is reported as ~2 fold.
